Laboratory results: ChEMBL document CHEMBL1156940, “Modified cap group suberoylanilide hydroxamic acid histone deacetylase inhibitor derivatives reveal improved selective antileukemic activity” (J Med Chem, 2010)
Active and inactive are the calls of the source. The calls are words filed in the database; no cut-off is given here.

Experiments:
[1] = tested on: SK-BR-3; assay: Antiproliferative activity against human SK-BR-3 cells after 48 hrs by cell titer-glo assay; assay type: functional, cell-based; conditions: SK-BR-3, 48 h
[2] = tested on: HT-29; assay: Antiproliferative activity against human HT-29 cells after 48 hrs by cell titer-glo assay; assay type: functional, cell-based; conditions: HT-29, 48 h
[3] = tested on: U-937; assay: Antiproliferative activity against human U937 cells after 48 hrs by cell titer-glo assay; assay type: functional, cell-based; conditions: U-937, 48 h
In short: (§1)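 Cells kept in RPMI-1640 with 10% FBS at 37 °C, 5% CO2. 10^4 suspension cells were plated immediately before dosing. Compounds were added at 0.1–100 µM, final 1% DMSO, with DMSO vehicle control, and incubated 48 h. CellTiter-Glo luminescence was read. EC50 is the dose reducing luminescence to 50% of untreated cultures.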

[4] = target: Histone deacetylase 1 (Homo sapiens) (UniProt Q13547); assay: Inhibition of recombinant FLAG-tagged HDAC1 assessed as [3H]acetic acid release preincubated for 30 mins measured after 2 hrs by scintillation counting
Histone deacetylase 1 (Homo sapiens), sequence (Q13547 whole entry): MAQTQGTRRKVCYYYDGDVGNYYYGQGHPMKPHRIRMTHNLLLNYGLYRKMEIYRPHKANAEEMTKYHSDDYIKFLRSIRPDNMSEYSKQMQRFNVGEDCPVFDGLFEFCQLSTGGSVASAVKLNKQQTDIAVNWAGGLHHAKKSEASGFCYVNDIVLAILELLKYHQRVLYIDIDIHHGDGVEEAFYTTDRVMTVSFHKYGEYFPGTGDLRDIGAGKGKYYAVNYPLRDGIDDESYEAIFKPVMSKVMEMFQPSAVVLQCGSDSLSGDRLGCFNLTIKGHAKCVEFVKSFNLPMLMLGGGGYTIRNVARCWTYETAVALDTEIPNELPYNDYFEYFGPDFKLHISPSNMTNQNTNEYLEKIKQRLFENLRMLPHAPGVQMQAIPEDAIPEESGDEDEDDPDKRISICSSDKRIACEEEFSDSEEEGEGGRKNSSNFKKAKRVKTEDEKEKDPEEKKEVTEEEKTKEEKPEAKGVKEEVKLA
In short: (§2)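 FLAG-tagged HDAC1 or HDAC6 was immunopurified from stably expressing cell lines and washed in HDAC buffer (10 mM Tris-HCl pH 8.0, 10 mM NaCl, 10% glycerol). Enzyme was preincubated with inhibitor (1 µM) for 30 min at 4 °C, then given 20 000 cpm [3H]peracetylated H4 peptide for 2 h at 37 °C. The reaction was stopped with acetic acid/HCl, extracted into ethyl acetate, and released [3H]acetate counted by scintillation.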

[5] = target: T1, Protein deacetylase HDAC6 (Homo sapiens) (UniProt Q9UBN7); assay: Inhibition of recombinant FLAG-tagged HDAC6 assessed as [3H]acetic acid release preincubated for 30 mins measured after 2 hrs by scintillation counting; in short: as §2
T1 sequence (whole entry): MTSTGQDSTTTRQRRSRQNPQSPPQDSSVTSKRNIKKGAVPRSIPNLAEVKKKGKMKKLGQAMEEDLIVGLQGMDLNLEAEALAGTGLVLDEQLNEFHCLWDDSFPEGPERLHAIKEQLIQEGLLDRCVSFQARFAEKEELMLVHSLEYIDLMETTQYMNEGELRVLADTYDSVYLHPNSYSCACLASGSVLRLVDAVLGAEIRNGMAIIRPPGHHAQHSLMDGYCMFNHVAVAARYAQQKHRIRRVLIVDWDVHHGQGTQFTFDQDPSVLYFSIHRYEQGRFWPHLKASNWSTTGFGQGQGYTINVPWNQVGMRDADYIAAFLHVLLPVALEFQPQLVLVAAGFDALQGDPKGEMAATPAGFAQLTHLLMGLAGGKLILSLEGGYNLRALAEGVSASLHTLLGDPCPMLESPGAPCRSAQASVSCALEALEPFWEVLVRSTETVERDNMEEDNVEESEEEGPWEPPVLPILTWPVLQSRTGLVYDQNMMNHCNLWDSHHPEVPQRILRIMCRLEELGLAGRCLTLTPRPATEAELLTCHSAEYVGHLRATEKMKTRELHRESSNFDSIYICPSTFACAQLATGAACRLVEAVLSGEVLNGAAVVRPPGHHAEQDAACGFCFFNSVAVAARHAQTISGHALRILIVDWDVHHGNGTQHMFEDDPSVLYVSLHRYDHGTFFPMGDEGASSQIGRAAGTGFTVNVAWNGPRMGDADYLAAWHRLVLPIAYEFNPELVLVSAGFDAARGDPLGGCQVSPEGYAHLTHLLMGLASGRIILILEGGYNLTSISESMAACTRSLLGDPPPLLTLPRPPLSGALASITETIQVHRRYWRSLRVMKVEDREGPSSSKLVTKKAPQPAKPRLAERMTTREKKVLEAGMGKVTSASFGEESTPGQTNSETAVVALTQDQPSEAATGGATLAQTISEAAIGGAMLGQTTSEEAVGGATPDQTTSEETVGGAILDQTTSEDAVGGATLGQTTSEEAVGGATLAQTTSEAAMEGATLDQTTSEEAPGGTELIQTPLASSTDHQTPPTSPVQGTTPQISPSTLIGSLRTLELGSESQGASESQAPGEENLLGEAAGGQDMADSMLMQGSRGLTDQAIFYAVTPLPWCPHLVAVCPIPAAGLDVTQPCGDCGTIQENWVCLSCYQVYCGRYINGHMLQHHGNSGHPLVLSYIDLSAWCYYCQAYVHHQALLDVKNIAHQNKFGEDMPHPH

[6] = tested on: Jurkat; assay: Antiproliferative activity against human Jurkat JA16 cells after 48 hrs by cell titer-glo assay; assay type: functional, cell-based
[7] = tested on: HL-60; assay: Antiproliferative activity against human HL60 cells after 48 hrs by cell titer-glo assay; assay type: functional, cell-based; conditions: HL-60, 48 h
[8] = tested on: K562; assay: Antiproliferative activity against human K562 cells after 48 hrs by cell titer-glo assay; assay type: functional, cell-based; conditions: K562, 48 h; in short: as §1

Compound | EC50 [1] [µM] | EC50 [2] [µM] | EC50 [3] [µM] | Activity [4] | Activity [5] | EC50 [6] [µM] | EC50 [7] [µM] | EC50 [8] [µM]
O=C(CCCCCCC(=O)Nc1cccc2cccnc12)NO | > 100 | > 100 | 26 |  |  |  |  | 
O=C(CCCCCCC(=O)Nc1cccc(C(F)(F)F)c1)NO | 26 | 6.4 | 1.2 |  |  |  |  | 
O=C(O)CCCCCCC(=O)NO | > 100 | > 100 | > 100 |  |  | > 100 | > 100 | > 100
O=C(CCCCCCC(=O)NO)NO [SUBEROHYDROXAMIC ACID] | 27 | 32 | 23 |  |  |  |  | 
O=C(CCCCCCC(=O)Nc1cccc(Cl)c1)NO | 2 | 1 | 0.35 | Active | Active | 0.58 | 2.1 | 3.5
O=C(CCCCCCC(=O)Nc1ccc(Cl)cc1)NO | 2.3 | 2.1 | 0.55 | Active | Active | 0.77 | 1.87 | 3.3
O=C(CCCCCCC(=O)Nc1ccc2c(c1)Cc1ccccc1-2)NO | 4 | 2.5 | 0.6 | Active | Active | 0.43 | 1.13 | 3.5
O=C(CCCCCCC(=O)Nc1ccccc1-c1ccccc1)NO | 73.5 | 27 | 14 |  |  |  |  | 
O=C(CCCCCCC(=O)Nc1ccc([N+](=O)[O-])cc1)NO | 58 | 76 | 22 |  |  |  |  | 
O=C(CCCCCCC(=O)Nc1ccccc1Br)NO | 17.5 | 17 | 6.8 |  |  |  |  | 

The remaining lines, values ahead:

EC50 [1] [µM] | EC50 [2] [µM] | EC50 [3] [µM] | Activity [4] | Activity [5] | EC50 [6] [µM] | EC50 [7] [µM] | EC50 [8] [µM] | Compound
3 | 4.2 | 1.8 | Active | Active |  |  |  | O=C(CCCCCCC(=O)Nc1ccc(F)cc1)NO
11 | 15 | 6.4 |  |  |  |  |  | O=C(CCCCCCC(=O)Nc1ccc(O)cc1)NO
8.5 | 18 | 6.4 |  |  |  |  |  | Nc1ccc(NC(=O)CCCCCCC(=O)NO)cc1
4.2 | 3.15 | 1.7 | Active | Active |  |  |  | CN(C)c1ccc(NC(=O)CCCCCCC(=O)NO)cc1
1.9 | 1.4 | 0.5 | Active | Active | 0.64 | 1.25 | 2.4 | O=C(CCCCCCC(=O)Nc1cccc(F)c1)NO
1.8 | 0.85 | 0.35 | Active | Active | 0.4 | 1.16 | 3 | O=C(CCCCCCC(=O)Nc1ccc2ccccc2c1)NO
8.8 | 42 | 7 |  |  |  |  |  | N#Cc1ccc(NC(=O)CCCCCCC(=O)NO)cc1
40.5 | 63 | 26.5 |  |  | 16 | 18 | > 100 | O=C(CCCCCCC(=O)Nc1[nH]c(=O)ncc1F)NO
2.2 | 1.4 | 0.45 | Active | Active | 0.53 | 1.54 | 2.1 | O=C(CCCCCCC(=O)Nc1ccc(C(F)(F)F)cc1)NO
